Values after ≈ are worked out from the molar mass of the structure shown.
Assays:
[1] = Selectivity index, Ratio of IC50 for Vero cells over MIC for Mycobacterium tuberculosis H37Rv; type: toxicity; details: monkey
[2] = biological target: T1, Decaprenylphosphoryl-beta-D-ribose oxidase (Mycobacterium tuberculosis (strain ATCC 25618 / H37Rv), UniProt P9WJF1); test: Inhibition of recombinant Mycobacterium tuberculosis DprE1 measured by resazurin dye based assay
T1 sequence (P9WJF1 whole entry): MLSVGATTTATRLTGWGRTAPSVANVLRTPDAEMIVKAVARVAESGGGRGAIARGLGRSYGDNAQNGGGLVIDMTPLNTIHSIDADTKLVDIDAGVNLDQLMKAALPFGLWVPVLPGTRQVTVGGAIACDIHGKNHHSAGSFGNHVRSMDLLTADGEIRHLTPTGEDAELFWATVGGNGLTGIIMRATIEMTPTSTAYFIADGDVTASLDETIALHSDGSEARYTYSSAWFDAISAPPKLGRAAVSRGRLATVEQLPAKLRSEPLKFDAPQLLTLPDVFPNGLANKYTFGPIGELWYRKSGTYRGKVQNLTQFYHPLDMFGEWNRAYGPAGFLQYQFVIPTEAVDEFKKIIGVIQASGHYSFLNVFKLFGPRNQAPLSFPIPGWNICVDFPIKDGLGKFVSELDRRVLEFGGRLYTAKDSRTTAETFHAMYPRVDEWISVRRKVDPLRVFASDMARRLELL
Outline: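 Resazurin-coupled fluorescence assay at 30 °C. Buffer: 50 mM HEPES pH 7.5, 100 mM NaCl, 1.5% DMSO, 100 µM Tween-20, 50 µM resazurin, 2 µM FAD. DprE1 at 1 µM with 1 mM FPR across inhibitor concentrations. Resorufin read at ex 530/em 595 nm. IC50 from initial velocities plotted against inhibitor concentration.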

[3] = test system: Mycobacterium tuberculosis; test: Antimycobacterial activity against Mycobacterium tuberculosis H37Rv measured by MABA assay; type: functional
Outline: (§1)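 Microplate Alamar Blue assay against replicating M. tuberculosis H37Rv or clinical isolates. MIC is the lowest concentration giving ≥90% reduction in fluorescence relative to the mean of replicate bacterium-only controls.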

[4] = Cytotoxicity against human HepG2 cells measured by MTT assay; type: toxicity, cell-based
Outline: (§2)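 Vero, HepG2 and mouse J774A.1 cells grown in RPMI 1640 with 10% FBS. MTT read-out in 96-well format.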

[5] = Metabolic stability in mouse hepatocytes assessed as half-life at 1 uM measured by LC-MS/MS analysis; type: ADME, cell-based, Hepatocyte
Outline: (§3)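 Compound at 1 µM with hepatocytes at 1 million cells/mL final; human hepatocytes are mixed donor, mouse are male. Incubated at 37 °C in CO2 at ~100 rpm. Sampled at 0, 15, 30, 60, 90 and 120 min, quenched in ice-cold ACN/MeOH with internal standard. Parent remaining measured by LC-MS/MS.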

[6] = biological target: Voltage-gated inwardly rectifying potassium channel KCNH2 (Homo sapiens, UniProt Q12809); test: Inhibition of hERG; type: toxicity
Voltage-gated inwardly rectifying potassium channel KCNH2, sequence (Q12809 whole entry): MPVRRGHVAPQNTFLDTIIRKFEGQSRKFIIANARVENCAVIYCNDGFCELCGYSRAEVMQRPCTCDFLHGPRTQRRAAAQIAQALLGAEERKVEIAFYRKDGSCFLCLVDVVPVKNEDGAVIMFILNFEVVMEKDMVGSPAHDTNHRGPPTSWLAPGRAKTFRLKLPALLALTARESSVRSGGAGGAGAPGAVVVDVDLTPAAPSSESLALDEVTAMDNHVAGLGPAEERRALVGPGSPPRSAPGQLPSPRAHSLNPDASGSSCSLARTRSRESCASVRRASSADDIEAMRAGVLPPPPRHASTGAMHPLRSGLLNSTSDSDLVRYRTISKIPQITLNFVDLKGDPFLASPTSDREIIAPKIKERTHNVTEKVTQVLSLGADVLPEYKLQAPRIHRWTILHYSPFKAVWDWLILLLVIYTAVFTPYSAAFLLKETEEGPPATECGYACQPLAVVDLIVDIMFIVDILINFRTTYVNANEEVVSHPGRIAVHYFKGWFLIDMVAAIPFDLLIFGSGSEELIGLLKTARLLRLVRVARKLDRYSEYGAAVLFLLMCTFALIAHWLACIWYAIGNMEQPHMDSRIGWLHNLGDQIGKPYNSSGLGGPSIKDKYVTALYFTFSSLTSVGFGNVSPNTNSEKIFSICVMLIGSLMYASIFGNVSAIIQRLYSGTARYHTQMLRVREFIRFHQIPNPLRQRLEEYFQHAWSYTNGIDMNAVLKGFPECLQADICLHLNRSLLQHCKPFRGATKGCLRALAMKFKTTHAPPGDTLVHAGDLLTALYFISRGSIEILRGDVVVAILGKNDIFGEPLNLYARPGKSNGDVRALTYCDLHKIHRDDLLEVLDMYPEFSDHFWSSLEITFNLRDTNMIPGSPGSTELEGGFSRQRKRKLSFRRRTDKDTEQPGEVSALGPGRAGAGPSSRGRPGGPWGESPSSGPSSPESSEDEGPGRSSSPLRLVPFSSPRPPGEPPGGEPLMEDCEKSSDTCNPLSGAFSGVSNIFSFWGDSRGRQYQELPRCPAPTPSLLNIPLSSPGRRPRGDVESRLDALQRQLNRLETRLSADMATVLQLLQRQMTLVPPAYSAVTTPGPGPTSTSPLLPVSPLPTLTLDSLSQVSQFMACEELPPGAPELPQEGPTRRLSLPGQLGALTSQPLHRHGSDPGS
Outline: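 Electrophysiological recording of hERG current at 30, 10, 3.0, 1.0 and 0.3 µM, run in duplicate for IC50.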

[7] = Metabolic stability in mouse hepatocytes assessed as compound remaining at 1 uM measured by LC-MS/MS analysis; type: ADME, cell-based, Hepatocyte; details: read-out: Stability; outline: as §3
[8] = test system: Mycobacterium tuberculosis; test: Antimycobacterial activity against Mycobacterium tuberculosis 14862 clinical isolate measured by MABA assay; type: functional; outline: as §1
[9] = Cytotoxicity against African green monkey Vero cells measured by MTT assay; type: toxicity, cell-based; details: African green monkey (Chlorocebus sabaeus); outline: as §2
[10] = Metabolic stability in human hepatocytes assessed as half-life at 1 uM measured by LC-MS/MS analysis; type: ADME, cell-based, Hepatocyte; outline: as §3
[11] = test system: Mycobacterium tuberculosis; test: Antimycobacterial activity against Mycobacterium tuberculosis 13946 clinical isolate measured by MABA assay; type: functional; outline: as §1
[12] = Cytotoxicity against mouse J774.A1 cells measured by MTT assay; type: toxicity, cell-based; outline: as §2
[13] = Metabolic stability in human hepatocytes assessed as compound remaining at 1 uM measured by LC-MS/MS analysis; type: ADME, cell-based, Hepatocyte; details: read-out: Stability; outline: as §3
[14] = test system: J774.A1; test: Antimycobacterial activity against Mycobacterium tuberculosis H37Rv infected in mouse J774.A1 cells assessed as change in log10 CFU at 5 ug/ml; type: functional; details: dose 5 µg/ml
Outline: (§4)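 Mouse J774A.1 macrophages infected with M. tuberculosis H37Rv, test compound at final 10 or 5 µg/mL. Read-out is intracellular log10 CFU; Δlog10 CFU = untreated minus treated. Triplicates in at least three separate experiments.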

[15] = test system: Mycobacterium tuberculosis; test: Antimycobacterial activity against Mycobacterium tuberculosis H37Rv infected in BALB/c mouse assessed as reduction in log10 CFU in lungs at 100 mg/kg, po administered 5 times a week from day 10 to 30; type: functional
Outline: (§5)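 Female SPF BALB/c mice, 18–20 g, 6 per group, aerosol-infected with M. tuberculosis H37Rv to deposit 50–100 bacilli per lung. Oral gavage in 0.5% CMC at 25 or 100 mg/kg, 5 days/week from day 10 to day 30; controls get vehicle. Lungs harvested the next day and plated on 7H11 for 3 weeks at 37 °C. Mean log10 CFU compared by Student's t test.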

[16] = test system: J774.A1; test: Antimycobacterial activity against Mycobacterium tuberculosis H37Rv infected in mouse J774.A1 cells assessed as change in log10 CFU at 10 ug/ml; type: functional; details: dose 10 µg/ml; outline: as §4
[17] = Toxicity in BALB/c mouse infected with Mycobacterium tuberculosis H37Rv assessed as body weight at 100 mg/kg, po administered 5 times a week from day 10 to 30; type: organism-based; details: in vivo; outline: as §5
[18] = test system: Mycobacterium tuberculosis; test: Antimycobacterial activity against Mycobacterium tuberculosis H37Rv infected in BALB/c mouse assessed as reduction in log10 CFU in lungs at 25 mg/kg, po administered 5 times a week from day 10 to 30; type: functional; outline: as §5
[19] = Toxicity in BALB/c mouse infected with Mycobacterium tuberculosis H37Rv assessed as body weight at 25 mg/kg, po administered 5 times a week from day 10 to 30; type: organism-based; details: in vivo; outline: as §5

Work on `COC(=O)NC(=O)c1ccsc1NC(=O)c1ccc(S(=O)(=O)N2CCCCC2)cc1` yielded a selectivity ratio [1] of 15, an IC50 [2] of 0.221 µM and an MIC [3] of 0.24 µg/mL (≈ 0.532 µM). The IC50 [4] was 36.8 µg/mL (≈ 81.5 µM), the half-life at 1 µM [5] was 14 min and the IC50 [6] was 3.3 µM. The remaining at 1 µM [7] was 22.7%, the MIC [8] was 0.51 µg/mL (≈ 1.13 µM) and the IC50 [9] was 3.62 µg/mL (≈ 8.02 µM). For the same compound, the half-life at 1 µM [10] was 4.6 min, the MIC [11] was 0.48 µg/mL (≈ 1.06 µM) and the IC50 [12] was 36.9 µg/mL (≈ 81.7 µM). The remaining at 1 µM [13] was 1%.

With `CCOC(=O)NC(=O)c1ccsc1NC(=O)c1ccc(S(=O)(=O)N2CCCC2)cc1` the Activity [14] was 1.19 deltalog10CFU, the selectivity ratio [1] was > 3640 and the MIC [3] was < 0.016 µg/mL. It also gave an Activity [15] of 4.81 log10CFU, an Activity [16] of 1.29 deltalog10CFU and an IC50 [4] of 62.9 µg/mL (≈ 139 µM). The half-life at 1 µM [5] was 29.7 min, the IC50 [6] was > 30 µM and the remaining at 1 µM [7] was 49.7%. For the same compound, the MIC [8] was 0.03 µg/mL (≈ 0.0664 µM), the IC50 [9] was 58.2 µg/mL (≈ 129 µM) and the half-life at 1 µM [10] was 24 min. For the same compound, the MIC [11] was 0.057 µg/mL (≈ 0.126 µM), the IC50 [12] was > 64 µg/mL and the Activity [17] was 20.94 g. For the same compound, the remaining at 1 µM [13] was 42%.

In the case of `NNC(=O)c1ccncc1` [ISONIAZID], the MIC [3] is reported as 0.019 µg/mL (≈ 0.139 µM), the MIC [8] is reported as > 10 µg/mL and the Activity [18] is reported as 1.76 log10CFU. For the same compound, the MIC [11] was 2.46 µg/mL (≈ 17.9 µM) and the Activity [19] was 20.9 g.
